Measured values: ChEMBL document CHEMBL1133671, “Synthesis and SAR of new 5-phenyl-3-ureido-1,5-benzodiazepines as cholecystokinin-B receptor antagonists” (J Med Chem, 2000)

What was measured:
[1] = target: T1, Cholecystokinin receptor type A (Rattus norvegicus, UniProt P30551); assay: In vitro inhibition of binding of [3H]pCCK-8 against Cholecystokinin type A receptor of rat pancreatic membranes; assay type: cell membranes, Membrane
T1 sequence (P30551 whole entry): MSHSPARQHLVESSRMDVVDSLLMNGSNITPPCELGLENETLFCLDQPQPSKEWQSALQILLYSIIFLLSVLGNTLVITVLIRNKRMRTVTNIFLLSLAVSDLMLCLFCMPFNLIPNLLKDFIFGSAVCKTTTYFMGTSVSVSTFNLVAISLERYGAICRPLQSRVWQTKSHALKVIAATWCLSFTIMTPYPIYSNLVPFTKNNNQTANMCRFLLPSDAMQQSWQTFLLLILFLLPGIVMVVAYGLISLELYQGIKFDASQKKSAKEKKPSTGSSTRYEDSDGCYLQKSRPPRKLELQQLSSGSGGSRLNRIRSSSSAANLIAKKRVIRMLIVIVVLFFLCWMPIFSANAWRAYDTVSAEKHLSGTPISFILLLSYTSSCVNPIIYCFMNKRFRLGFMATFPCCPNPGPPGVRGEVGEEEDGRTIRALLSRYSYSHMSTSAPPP
Summary of the method: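 Radioligand displacement of [3H]CCK-8S from membranes: rat pancreas for the CCK-A receptor and guinea-pig cerebral cortex for the CCK-B receptor, using slightly modified published methods. Values are means of n experiments.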

[2] = species on record: Cavia porcellus; assay: Selectivity factor between CCK-B and CCK-A receptors

SMILES | Ki [1] | Ratio [2]
CC(C)CCN1C(=O)C(NC(=O)Nc2cccc(N(C)C)c2)C(=O)N(c2ccccc2F)c2ccccc21 (single isomer, unassigned; (+)) [listing 1 of 2 here] | 200 nM | –
CC(C)(C)CCN1C(=O)C(NC(=O)Nc2cccc(C#N)c2)C(=O)N(c2ccccc2)c2ccccc21 (stereo not given) | 97.7 nM | 151
O=C(Nc1ccccc1)NC1C(=O)N(CC23C[C@H]4C[C@@H](C2)C[C@@H](C3)C4)c2ccccc2N(c2ccccc2)C1=O (single isomer, unassigned; (-)) | 479 nM | –
O=C(Nc1ccccc1)NC1C(=O)N(CC2[C@H]3C[C@@H]4C[C@@H](C[C@H]2C4)C3)c2ccccc2N(c2ccccc2)C1=O (mixture of isomers) | 83.2 nM | 48
CC(C)(C)CCN1C(=O)C(NC(=O)Nc2ccccc2)C(=O)N(c2ccccc2F)c2ccccc21 (racemic) | 70.8 nM | 74
O=C(Nc1ccccc1)NC1C(=O)N(c2ccccc2)c2ccccc2N(C2CC3CCC2C3)C1=O (racemic) | 251 nM | 162
CC(=O)Nc1cccc(NC(=O)NC2C(=O)N(CC34C[C@H]5C[C@@H](C3)C[C@@H](C4)C5)c3ccccc3N(c3ccccc3)C2=O)c1 (stereo not given in full) | 1510 nM | 591
O=C(O)CCCOc1ccc(NC(=O)NC2C(=O)N(CC34C[C@H]5C[C@@H](C3)C[C@@H](C4)C5)c3ccccc3N(c3ccccc3)C2=O)cc1 (single isomer, unassigned; (+)) | > 10000 nM | > 2630
O=C(Nc1cccc(C(=O)OCCN2CCOCC2)c1)NC1C(=O)N(CC23C[C@H]4C[C@@H](C2)C[C@@H](C3)C4)c2ccccc2N(c2ccccc2)C1=O (single isomer, unassigned; (+)) | 339 nM | 603
CN(C)c1cccc(NC(=O)NC2C(=O)N(CCC34C[C@H]5C[C@@H](C3)C[C@@H](C4)C5)c3ccccc3N(c3ccccc3)C2=O)c1 (stereo not given in full) | 295 nM | 22
CSc1cccc(NC(=O)NC2C(=O)N(CCC(C)(C)C)c3ccccc3N(c3ccccc3)C2=O)c1 (racemic) | 7.41 nM | 15
CC(C)CCN1C(=O)C(NC(=O)Nc2cccc(N(C)C)c2)C(=O)N(c2ccccc2F)c2ccccc21 (single isomer, unassigned; (-)) [listing 1 of 2 here] | 72.4 nM | –
O=C(Nc1cccc(Cl)c1)NC1C(=O)N(c2ccccc2)c2ccccc2N(C2CC3CCC2C3)C1=O (stereo not given) | 47.9 nM | 28
CC(C)C(C)CN1C(=O)C(NC(=O)Nc2ccccc2)C(=O)N(c2ccccc2)c2ccccc21 (racemic) | 123 nM | 110
O=C(Nc1ccc(O)cc1)NC1C(=O)N(CC23C[C@H]4C[C@@H](C2)C[C@@H](C3)C4)c2ccccc2N(c2ccccc2)C1=O (single isomer, unassigned; (+)) | 20400 nM | 30900
O=C(Nc1ccccc1)NC1C(=O)N(CCC2CCCC2)c2ccccc2N(c2ccccc2F)C1=O (racemic) | 100 nM | 138
O=Cc1cccc(NC(=O)NC2C(=O)N(CC34C[C@H]5C[C@@H](C3)C[C@@H](C4)C5)c3ccccc3N(c3ccccc3)C2=O)c1 (stereo not given in full) | 1120 nM | 1180
CN(C)c1cccc(NC(=O)NC2C(=O)N(c3ccccc3)c3ccccc3N(C3[C@H]4C[C@@H]5C[C@@H](C[C@H]3C5)C4)C2=O)c1 (stereo not given in full) | 141 nM | 60
CC(C)CCN1C(=O)C(NC(=O)Nc2cccc(N(C)C)c2)C(=O)N(c2ccccc2F)c2ccccc21 (single isomer, unassigned; (+)) [listing 2 of 2 here] | – | 933
O=C(Nc1cccc(C2N=NN=N2)c1)NC1C(=O)N(CCC2CCCC2)c2ccccc2N(c2ccccc2F)C1=O (racemic) | 120 nM | 468
CC(C)CC(C)N1C(=O)C(NC(=O)Nc2ccccc2)C(=O)N(c2ccccc2)c2ccccc21 (racemic) | 115 nM | 55
O=C(Nc1ccccc1)NC1C(=O)N(CCC23C[C@H]4C[C@@H](C2)C[C@@H](C3)C4)c2ccccc2N(c2ccccc2)C1=O (mixture of isomers) | 219 nM | 6
O=C(Nc1cccc(C(=O)O)c1)NC1C(=O)N(CC23C[C@H]4C[C@@H](C2)C[C@@H](C3)C4)c2ccccc2N(c2ccccc2)C1=O (mixture of isomers) | 631 nM | 646
CC(O)C(O)Nc1cccc(NC(=O)NC2C(=O)N(CC34C[C@H]5C[C@@H](C3)C[C@@H](C4)C5)c3ccccc3N(c3ccccc3)C2=O)c1 (single isomer, unassigned; (+)) [listing 1 of 2 here] | – | 11000
Nc1cccc(NC(=O)NC2C(=O)N(CC34C[C@H]5C[C@@H](C3)C[C@@H](C4)C5)c3ccccc3N(c3ccccc3)C2=O)c1 (single isomer, unassigned; (+)) | 4070 nM | 13800
CCOC(=O)CCCOc1ccc(NC(=O)NC2C(=O)N(CC34C[C@H]5C[C@@H](C3)C[C@@H](C4)C5)c3ccccc3N(c3ccccc3)C2=O)cc1 (single isomer, unassigned; (+)) | > 10000 nM | > 1900

SMILES | Ki [1] | Ratio [2]
CC(C)(C)CCN1C(=O)C(NC(=O)Nc2cccc(OC(F)(F)F)c2)C(=O)N(c2ccccc2)c2ccccc21 (racemic) | 112 nM | 38
CCCCN1C(=O)C(NC(=O)Nc2ccccc2)C(=O)N(c2ccccc2)c2ccccc21 (racemic) | 550 nM | 89
CC(C)CCN1C(=O)C(NC(=O)Nc2ccccc2)C(=O)N(c2ccccc2F)c2ccccc21 (racemic) | 195 nM | 25
CC(C)(C)CCN1C(=O)C(NC(=O)Nc2ccccc2)C(=O)N(c2ccccc2)c2ccccc21 (racemic) | 112 nM | 166
CC(C)Cn1nnc(-c2cccc(NC(=O)NC3C(=O)N(CCC(C)(C)C)c4ccccc4N(c4ccccc4)C3=O)c2)n1 (racemic) | 49 nM | 20
CC(C)CCN1C(=O)C(NC(=O)Nc2cccc(N(C)C)c2)C(=O)N(c2ccccc2F)c2ccccc21 (racemic) [listing 1 of 2 here] | – | 501
CC(C)CCN1C(=O)C(NC(=O)Nc2cccc(N(C)C)c2)C(=O)N(c2ccccc2F)c2ccccc21 (racemic) [listing 2 of 2 here] | 126 nM | –
CC(O)C(O)Nc1cccc(NC(=O)NC2C(=O)N(CC34C[C@H]5C[C@@H](C3)C[C@@H](C4)C5)c3ccccc3N(c3ccccc3)C2=O)c1 (mixture of isomers) [listing 1 of 2 here] | 631 nM | –
CN(C)c1cccc(NC(=O)NC2C(=O)N(CCC3CCCC3)c3ccccc3N(c3ccccc3F)C2=O)c1 (racemic) | 47.9 nM | 71
O=C(Nc1cccc(Br)c1)NC1C(=O)N(CC23C[C@H]4C[C@@H](C2)C[C@@H](C3)C4)c2ccccc2N(c2ccccc2)C1=O (mixture of isomers) | 191 nM | –
CSc1cccc(NC(=O)NC2C(=O)N(CCC(C)(C)C)c3ccccc3N(c3ccccc3F)C2=O)c1 (racemic) | 11.7 nM | 16
O=C(Nc1ccccc1)NC1C(=O)N(CCc2ccccc2)c2ccccc2N(c2ccccc2)C1=O (racemic) | 269 nM | 32
CSc1cccc(NC(=O)NC2C(=O)N(CCC(C)C)c3ccccc3N(c3ccccc3F)C2=O)c1 (racemic) | 36.3 nM | 110
CN(C)c1cccc(NC(=O)NC2C(=O)N(CCC(C)(C)C)c3ccccc3N(c3ccccc3F)C2=O)c1 (racemic) | 19.5 nM | 32
CC(O)C(O)Nc1cccc(NC(=O)NC2C(=O)N(CC34C[C@H]5C[C@@H](C3)C[C@@H](C4)C5)c3ccccc3N(c3ccccc3)C2=O)c1 (single isomer, unassigned; (+)) [listing 2 of 2 here] | 7410 nM | –
CN(C)c1ccc(NC(=O)NC2C(=O)N(CCC3CCCC3)c3ccccc3N(c3ccccc3F)C2=O)cc1 (racemic) | 661 nM | 141
O=C(Nc1ccc(Br)cc1)NC1C(=O)N(CC23C[C@H]4C[C@@H](C2)C[C@@H](C3)C4)c2ccccc2N(c2ccccc2)C1=O (stereo not given in full) | 3470 nM | 2460
O=C(Nc1cccc([N+](=O)[O-])c1)NC1C(=O)N(CC23C[C@H]4C[C@@H](C2)C[C@@H](C3)C4)c2ccccc2N(c2ccccc2)C1=O (mixture of isomers) | 302 nM | 158
CN(C)c1cccc(NC(=O)NC2C(=O)N(CC34C[C@H]5C[C@@H](C3)C[C@@H](C4)C5)c3ccccc3N(c3ccccc3)C2=O)c1 (mixture of isomers) | 447 nM | 398
CC(O)C(O)Nc1cccc(NC(=O)NC2C(=O)N(CC34C[C@H]5C[C@@H](C3)C[C@@H](C4)C5)c3ccccc3N(c3ccccc3)C2=O)c1 (mixture of isomers) [listing 2 of 2 here] | – | 575
O=C(Nc1cccc(O)c1)NC1C(=O)N(CC23C[C@H]4C[C@@H](C2)C[C@@H](C3)C4)c2ccccc2N(c2ccccc2)C1=O (single isomer, unassigned; (+)) | 1580 nM | 550
CSc1cccc(NC(=O)NC2C(=O)N(CCC34C[C@H]5C[C@@H](C3)C[C@@H](C4)C5)c3ccccc3N(c3ccccc3)C2=O)c1 (stereo not given in full) | 251 nM | 4
CCOC(=O)c1cccc(NC(=O)NC2C(=O)N(CC34C[C@H]5C[C@@H](C3)C[C@@H](C4)C5)c3ccccc3N(c3ccccc3)C2=O)c1 (mixture of isomers) | 813 nM | 275
CC(C)CCN1C(=O)C(NC(=O)Nc2cccc(N(C)C)c2)C(=O)N(c2ccccc2F)c2ccccc21 (single isomer, unassigned; (-)) [listing 2 of 2 here] | – | 39
CN(C)c1cccc(NC(=O)NC2C(=O)N(c3ccccc3)c3ccccc3N(C3CC4CCC3C4)C2=O)c1 (stereo not given) | 44.7 nM | 40
